According to ChEMBL document CHEMBL3596154, “Discovery of biaryl carboxylamides as potent RORγ inverse agonists” (Bioorg Med Chem Lett, 2015):

Columns and labels:
[1] = biological target: T1, Nuclear receptor ROR-gamma (Homo sapiens, UniProt P51449); assay: Inverse agonist activity at Gal4 DNA binding domain-tagged human RORgammat expressed in HEK293T cells assessed as effect on receptor-mediated transcriptional activity by luciferase reporter gene assay; assay type: functional, cell-based, HEK-293T
T1 sequence (P51449 whole entry): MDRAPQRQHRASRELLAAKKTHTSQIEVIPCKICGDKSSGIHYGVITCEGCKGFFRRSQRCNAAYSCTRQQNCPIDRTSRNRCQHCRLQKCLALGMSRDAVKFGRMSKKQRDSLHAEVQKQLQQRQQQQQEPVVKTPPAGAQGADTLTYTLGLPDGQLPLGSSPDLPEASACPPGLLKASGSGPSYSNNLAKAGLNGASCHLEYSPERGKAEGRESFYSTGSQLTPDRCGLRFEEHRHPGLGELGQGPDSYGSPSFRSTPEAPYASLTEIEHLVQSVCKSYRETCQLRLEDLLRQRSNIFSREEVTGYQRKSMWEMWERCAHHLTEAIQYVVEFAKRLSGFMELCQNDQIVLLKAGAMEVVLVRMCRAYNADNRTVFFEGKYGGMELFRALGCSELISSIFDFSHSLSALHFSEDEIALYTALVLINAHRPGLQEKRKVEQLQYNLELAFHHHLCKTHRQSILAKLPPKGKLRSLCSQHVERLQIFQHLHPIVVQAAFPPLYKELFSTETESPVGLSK
Procedure, shortened: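 293T cells transfected with a Gal4:RORγ luciferase reporter. Cells seeded day 1 and transfected day 2; compound added in assay medium after transfection. Day 3: cells lysed and luminescence read by dual-flash. Dose-response EC50 is the mean of at least two runs.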

[2] = biological target: T1, Nuclear receptor ROR-gamma; assay: Inverse agonist activity at human recombinant GST-tagged RORgammat ligand binding domain assessed as effect on receptor-biotin tagged TRAP220 co-activator peptide interaction using 10 nM GST-RORgamma LBD by FRET-based assay
Procedure, shortened: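 Recombinant human GST-RORγ LBD (10 nM) with 40 nM biotin-TRAP220 co-activator peptide, 50 nM SAAPC, 1.5 nM Eu-anti-GST IgG. Buffer: 20 mM Tris-HCl pH 7.0, 60 mM NaCl, 5 mM MgCl2, 1 mM DTT, 0.1% BSA, 1.0% DMSO. FRET read on plate reader. IC50 is the mean of at least two runs.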

[3] = biological target: T1, Nuclear receptor ROR-gamma; assay: Inverse agonist activity at human recombinant GST-tagged RORgammat ligand binding domain assessed as effect on receptor-biotin tagged TRAP220 co-activator peptide interaction using 10 nM GST-RORgamma LBD by FRET-based assay
[4] = AUC (infinity) in rat at 2 mg/kg, iv; assay type: ADME, organism-based; design: dose 2 mg/kg, time infinity, route intravenous; details: in vivo
Procedure, shortened: (§1)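 Rat PK; iv dosing at 2.0 mg/Kg in SPEW vehicle, oral dosing at 10 mg/Kg in 0.1% CMC-0.2%Tween; AUCinf reported in ng*hr/mL.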

[5] = Half life in rat at 2 mg/kg, iv; assay type: ADME, organism-based; details: in vivo
Procedure, shortened: (§2)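 Rats dosed at 2.0 mg/kg intravenously in SPEW vehicle. Plasma exposure profiled for T1/2 and Cmax.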

[6] = Apparent permeability from apical to basolateral side in human Caco2 cells; assay type: ADME, cell-based; details: Caco-2
[7] = Apparent permeability from basolateral to apical side in human Caco2 cells; assay type: ADME, cell-based; details: Caco-2
[8] = Inhibition of CYP450 (unknown origin); assay type: ADME; details: human
[9] = AUC (infinity) in rat at 10 mg/kg, po; assay type: ADME, organism-based; design: dose 10 mg/kg, route oral, time infinity; details: in vivo; procedure, shortened: as §1
Rattus norvegicus = assay: Clearance in rat at 2 mg/kg, iv relative to hepatic blood flow; assay type: ADME, organism-based, Liver; details: in vivo
Procedure, shortened: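 Rats given 2.0 mg/kg iv in SPEW vehicle. Clearance is expressed as % of hepatic blood flow (%Qh).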

[10] = Cmax in rat at 2 mg/kg, iv; assay type: ADME, organism-based; design: dose 2 mg/kg, route intravenous; details: in vivo; procedure, shortened: as §2
[11] = Clearance in rat hepatocytes relative to hepatic blood flow; assay type: ADME, cell-based, Liver, Hepatocyte; details: read-out: CLH
[12] = Clearance in human hepatocytes relative to hepatic blood flow; assay type: ADME, cell-based, Liver, Hepatocyte; details: read-out: CLH
[13] = Cmax in rat at 10 mg/kg, po; assay type: ADME, organism-based; design: dose 10 mg/kg, route oral; details: in vivo
[14] = Oral bioavailability in rat at 10 mg/kg; assay type: ADME, organism-based; details: in vivo

Row | Compound | EC50 [1] [nM] | IC50 [2] [nM] | IC50 [3] [nM] | also measured
1 | CN1CCN(C(=O)c2c(F)cccc2Cl)c2ccc(-c3cc(C(N)=O)ccc3Cl)cc21 | 210 | 250 | – | –
2 | CN(C(=O)c1c(F)cccc1Cl)c1ccc(-c2cc(C(N)=O)ccc2Cl)cc1 | – | – | 8700 | –
3 | CCN(C(=O)c1c(F)cccc1Cl)c1ccc(-c2cc(C(N)=O)ccc2Cl)cc1 | – | – | 1290 | –
4 | CN(C(=O)c1c(F)cccc1Cl)c1ccc(-c2cc(C(N)=O)ccc2Cl)cc1F | – | – | 1930 | –
5 | CN(C(=O)c1c(F)cccc1Cl)c1ccc(-c2cc(C(N)=O)ccc2Cl)cc1Cl | – | – | 2090 | –
6 | CN(C(=O)c1c(F)cccc1Cl)c1ccc(-c2cc(C(N)=O)ccc2Cl)cc1Br | 772 | – | 820 | –
7 | Cc1cc(-c2cc(C(N)=O)ccc2Cl)ccc1N(C)C(=O)c1c(F)cccc1Cl | – | – | 4220 | –
8 | CCc1cc(-c2cc(C(N)=O)ccc2Cl)ccc1N(C)C(=O)c1c(F)cccc1Cl | 350 | – | 730 | –
9 | CN(C(=O)c1c(F)cccc1Cl)c1ccc(-c2cc(C(N)=O)ccc2Cl)cc1C(F)(F)F | 484 | – | 230 | –
10 | COc1cc(-c2cc(C(N)=O)ccc2Cl)ccc1N(C)C(=O)c1c(F)cccc1Cl | 984 | – | 370 | –
11 | CCN(C(=O)c1c(F)cccc1Cl)c1ccc(-c2cc(C(N)=O)ccc2Cl)cc1OC | – | – | 1500 | –
12 | CCN(C(=O)c1c(F)cccc1Cl)c1ccc(-c2cc(C(N)=O)ccc2Cl)cc1C(F)(F)F | – | 1600 | – | –
13 | CCOc1cc(-c2cc(C(N)=O)ccc2Cl)ccc1N(C)C(=O)c1c(F)cccc1Cl | 181 | 50 | – | –
14 | CC(C)Oc1cc(-c2cc(C(N)=O)ccc2Cl)ccc1N(C)C(=O)c1c(F)cccc1Cl | 182 | 54 | – | –
15 | CCCOc1cc(-c2cc(C(N)=O)ccc2Cl)ccc1N(C)C(=O)c1c(F)cccc1Cl | 58 | 11 | – | –
16 | CCCCOc1cc(-c2cc(C(N)=O)ccc2Cl)ccc1N(C)C(=O)c1c(F)cccc1Cl | 101 | 22 | – | –
17 | CN(C(=O)c1c(F)cccc1Cl)c1ccc(-c2cc(C(N)=O)ccc2Cl)cc1OCC(F)(F)F | 93 | 11 | – | AUC(0-inf) [4]: 1130 ng·h/mL; half-life [5]: 1.3 h; Papp A→B [6]: 32.2 ×10⁻⁶ cm/s; Papp B→A [7]: 35.3 ×10⁻⁶ cm/s; inhibition (INH) [8]: Not Active; AUC(0-inf) [9]: 1550 ng·h/mL; CLH (Rattus norvegicus): 54%; Cmax [10]: 2350 ng/mL; hepatic extraction ratio [11]: 0.83; hepatic extraction ratio [12]: 0.88; Cmax [13]: 1010 ng/mL; bioavailability [14]: 28%
18 | CN(C(=O)c1c(F)cccc1Cl)c1ncc(-c2cc(C(N)=O)ccc2Cl)cc1OCC(F)(F)F | 246 | 20 | – | Papp A→B [6]: 35.9 ×10⁻⁶ cm/s; Papp B→A [7]: 54.5 ×10⁻⁶ cm/s; inhibition (INH) [8]: Not Active
19 | [2H]C([2H])([2H])N(C(=O)c1c(F)cccc1Cl)c1ncc(-c2cc(C(N)=O)ccc2Cl)cc1OCC(F)(F)F | 245 | 89 | – | –
20 | CN(C(=O)c1c(F)cccc1Cl)c1ncc(-c2cc(C(N)=O)ccc2Cl)cc1OCC1CCC1 | 58 | 10 | – | –
21 | [2H]C([2H])([2H])N(C(=O)c1c(F)cccc1Cl)c1ncc(-c2cc(C(N)=O)ccc2Cl)cc1OCC1CCC1 | 60 | 10 | – | –
22 | CCNc1cc(-c2cc(C(N)=O)ccc2Cl)ccc1N(C)C(=O)c1c(F)cccc1Cl | 717 | 500 | – | –
23 | CCN(CC)c1cc(-c2cc(C(N)=O)ccc2Cl)ccc1N(C)C(=O)c1c(F)cccc1Cl | 12 | 3 | – | –
24 | CN(C(=O)c1c(F)cccc1Cl)c1ccc(-c2cc(C(N)=O)ccc2Cl)cc1N1CCCCC1 | 8 | 3 | – | –
25 | Cn1ccc2c(S(=O)(=O)N(CC(F)(F)F)c3ccc(-c4cc(C(N)=O)ccc4Cl)cc3)cccc21 | – | 710 | – | –
